Converted amounts (≈) assume the structure as drawn. The source made the active and inactive calls. The calls are words filed in the database; no cut-off is given here. A value given as a limit tells only on which side of the number the result lay.

In data set [1] the target is T1, NAD-dependent protein deacetylase sirtuin-1 (Homo sapiens) (UniProt Q96EB6).
T1 sequence (whole entry): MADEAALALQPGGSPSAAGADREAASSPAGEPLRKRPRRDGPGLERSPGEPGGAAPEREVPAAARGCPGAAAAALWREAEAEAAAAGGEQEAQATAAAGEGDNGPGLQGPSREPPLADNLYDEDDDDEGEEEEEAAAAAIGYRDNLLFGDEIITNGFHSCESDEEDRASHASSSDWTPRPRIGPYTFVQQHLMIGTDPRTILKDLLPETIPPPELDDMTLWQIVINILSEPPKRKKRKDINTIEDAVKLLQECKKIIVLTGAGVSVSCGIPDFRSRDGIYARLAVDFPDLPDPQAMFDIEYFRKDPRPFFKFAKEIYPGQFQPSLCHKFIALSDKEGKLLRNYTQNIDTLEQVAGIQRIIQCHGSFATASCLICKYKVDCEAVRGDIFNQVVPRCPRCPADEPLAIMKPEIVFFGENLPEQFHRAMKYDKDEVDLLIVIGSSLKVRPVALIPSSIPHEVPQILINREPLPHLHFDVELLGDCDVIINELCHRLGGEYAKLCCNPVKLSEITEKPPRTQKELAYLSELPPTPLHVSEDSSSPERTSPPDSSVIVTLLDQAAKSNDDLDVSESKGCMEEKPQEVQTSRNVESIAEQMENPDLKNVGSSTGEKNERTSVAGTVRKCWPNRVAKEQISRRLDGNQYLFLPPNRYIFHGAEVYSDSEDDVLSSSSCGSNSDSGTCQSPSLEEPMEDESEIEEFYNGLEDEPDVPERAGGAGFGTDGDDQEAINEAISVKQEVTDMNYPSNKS
The data set can be described thus: Inhibition of SirT1 assessed as increase in p53 expression in human MCF7 cells at 5 uM after 6 hrs by Western blotting. The format is cell-based. In short, it runs like this:
(§1)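 MCF-7 cells grown in DMEM with 10% FCS and gentamycin, seeded at 2 × 10⁵ per well on collagen-coated plates and incubated 42 h at 37 °C in 5% CO2. Compound in DMSO was added for 6 h. Lysis in LDS buffer, protein equalised by BCA, 4–12% bis-tris SDS-PAGE, PVDF blot. Total p53 detected with DO.1, PCNA as loading control, ECL detection. Scored semi-quantitatively against untreated level.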
For orientation: In western blotting, separated proteins are transferred to a membrane and probed.

In data set [2] the target is T1, NAD-dependent protein deacetylase sirtuin-1 (Homo sapiens). The data set can be described thus: Inhibition of SirT1 assessed as increase in p53 expression in human MCF7 cells at 10 uM after 6 hrs by Western blotting. It is filed as cell-based. The gist of the method:
as §1

The target is the same in data set [3]. The data set can be described thus: Inhibition of SirT1 assessed as increase in p53 expression in human MCF7 cells at 2 uM after 6 hrs by Western blotting. The format is cell-based. In short, it runs like this:
as §1

Data set [4] can be described thus: Solubility of the compound in water by UV spectrophotometry. The format is physicochemical. In short, it runs like this:
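Extinction coefficient from absorbance at 273 nm of a 7-point 2-fold dilution series in acetonitrile; DMSO used first where needed. Coefficient taken from the slope of absorbance against molar concentration. Used to find the actual concentration of a nominal 100 µM aqueous solution made from 40 mM DMSO stock.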

Data set [5] concerns the target T1, NAD-dependent protein deacetylase sirtuin-1 (Homo sapiens). Description: Inhibition of recombinant human SitT1 at 60 uM by Fluor de Lys fluorescence assay. In short, it runs like this:
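Human recombinant SirT1 deacetylation measured with the Fluor de Lys fluorescence kit at a fixed 60 µM inhibitor. Tested on two separate occasions; percent inhibition reported as a mean weighted to the standard error.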

For data set [6], the target named is T2, NAD-dependent protein deacetylase sirtuin-1 (Homo sapiens, UniProt Q96EB6).
T2 sequence (Q96EB6 whole entry): T1 sequence (whole entry)
Description: Inhibition of recombinant human SitT1 by Fluor de Lys fluorescence assay.

Data set [7] concerns the target T3, NAD-dependent protein deacetylase sirtuin-2 (Homo sapiens, UniProt Q8IXJ6).
T3 sequence (Q8IXJ6 whole entry): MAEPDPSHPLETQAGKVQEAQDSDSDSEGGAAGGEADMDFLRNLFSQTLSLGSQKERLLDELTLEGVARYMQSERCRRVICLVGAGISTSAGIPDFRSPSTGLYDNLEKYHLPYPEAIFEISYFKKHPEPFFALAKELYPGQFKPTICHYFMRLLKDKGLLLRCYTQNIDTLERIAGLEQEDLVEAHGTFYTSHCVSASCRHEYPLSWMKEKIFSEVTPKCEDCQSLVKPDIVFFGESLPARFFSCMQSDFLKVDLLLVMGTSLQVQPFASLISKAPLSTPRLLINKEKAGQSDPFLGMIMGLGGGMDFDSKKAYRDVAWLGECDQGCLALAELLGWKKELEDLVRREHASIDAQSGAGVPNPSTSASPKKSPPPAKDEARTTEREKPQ
The data set can be described thus: Inhibition of recombinant human SitT2 by Fluor de Lys fluorescence assay.

A short description of data set [8]: Drug metabolism in human H1299 cells after 16 hrs by mass spectrophotometry. It is filed as ADME, cell-based. The following applies: nci-h1299, 16 h.
In data set [9] the target is T1, NAD-dependent protein deacetylase sirtuin-1 (Homo sapiens). Description: Inhibition of SirT1 in human ARN8 cells assessed as p53 activation at 10 uM by beta-galactosidase reporter gene assay. The format is cell-based. The gist of the method:
(§2)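 p53-dependent transcription measured with a beta-galactosidase reporter in ARN8 cells, run in triplicate. Read-out is the ratio of signal in treated cells to DMSO-control cells, given to 2 significant figures; a positive or negative activity call is also recorded.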

The target is the same in data set [10]. Description: Inhibition of SirT1 in human ARN8 cells assessed as p53 activation at 5 uM by beta-galactosidase reporter gene assay. The format is cell-based. In short, it runs like this:
as §2

Data set [11] in a line: Cytotoxicity against human H1299 cells at 30 uM. The format is cell-based. The following applies: nci-h1299, 30 µM.
Data set [12] is described as follows: Cytotoxicity against human H1299 cells at 20 uM. It is filed as cell-based. Conditions: nci-h1299, 20 µM.
The target in data set [13] is T1, NAD-dependent protein deacetylase sirtuin-1 (Homo sapiens). The data set can be described thus: Inhibition of SirT1 in human ARN8 cells assessed as p53 activation at 5 uM by beta-galactosidase reporter gene assay relative to control. It is filed as cell-based. The gist of the method:
as §2
In general terms: In a reporter assay the amount or activity of a reporter protein is the signal.

Data set [14] has the same target. Description: Inhibition of SirT1 in human ARN8 cells assessed as p53 activation at 10 uM by beta-galactosidase reporter gene assay relative to control. The format is cell-based. The gist of the method: as §2
Data set [15] shares this target. The data set can be described thus: Inhibition of SirT1 in human ARN8 cells assessed as p53 activation at 20 uM by beta-galactosidase reporter gene assay relative to control. It is filed as cell-based. The gist of the method: as §2
Data set [16] in a line: Cytotoxicity against human ARN8 cells at 20 uM. It is filed as cell-based. The following applies: arn8, 20 µM.
For data set [17], the target named is T1, NAD-dependent protein deacetylase sirtuin-1 (Homo sapiens). Description: Inhibition of SirT1 in human ARN8 cells assessed as p53 activation at 20 uM by beta-galactosidase reporter gene assay. The format is cell-based. The gist of the method:
as §2

As a reminder, the inhibition is the relative decrease from the control value, in per cent. As a reminder, the solubility is how much of the substance goes into solution per volume. On to `CC(=O)Nc1ccc(NC(=S)NC(=O)c2ccc(C(C)(C)C)cc2)cc1`, for which the inhibition entry in [1], in [2] and in data set [3] was “Active” throughout. Besides, the concentration in solution in [4] (solubility) came to 0.12 µg/mL (≈ 0.325 µM).
For orientation: IC50 means the concentration that inhibits the measured activity by half. In the case of `CN(C)CCOCCOCCOCCOCCOCC(=O)Nc1ccc(NC(=S)NC(=O)c2ccc(C(C)(C)C)cc2)cc1.Cl`, the inhibition entry in data set [1], in data set [2] and in [3] was “inactive” throughout. In [5], the inhibition was 29.6%. Moreover, the IC50 in [6] is more than 60 µM; in data set [7], more than 90 µM. The compound further showed a solubility in data set [4] of more than 1.34 µg/mL.
Turning to `CN(C)CCCCCCCC(=O)Nc1ccc(NC(=S)NC(=O)c2ccc(C(C)(C)C)cc2)cc1.Cl`, the inhibition entry in data set [1], in data set [2] and in data set [3] was “Active” throughout. Moreover, the inhibition in [5] amounted to 70.9%. For the same compound, in data set [4], the solubility is more than 1.01 µg/mL. Moreover, the IC50 in [7] came out at 41.7 µM.
On to `CN(C)CCCC(=O)Nc1ccc(NC(=S)NC(=O)c2ccc(C(C)(C)C)cc2)cc1.Cl`, for which the inhibition entry in data set [1] and in data set [2] was “Active” in each case. Moreover, the inhibition in [5] is 85.2%. For the same compound, the IC50 in [6] came to 35.8 µM; in [7], 12.8 µM. In [3], the inhibition result is “inactive”. Besides, the solubility in data set [4] stood at 0.57 µg/mL.
Regarding `CN(C)CCCCC(=O)Nc1ccc(N(C)C(=S)NC(=O)c2ccc(C(C)(C)C)cc2)cc1`, the inhibition result in data set [1], in data set [2] and in data set [3] was “inactive” throughout. Moreover, the inhibition in data set [5] stood at 6.6%.
For the compound `CN(C)CCCCC(=O)Nc1ccc(NC(=S)NC(=O)c2ccc(C(C)(C)C)cc2)cc1.Cl`, the inhibition entry in [1], in data set [2], in data set [9], in data set [10] and in data set [3] was “Active” in each case. Further, in data set [5], the inhibition stood at 73.9%. For the same compound, the Drug metabolism entry in data set [8] is given as “Active”. Besides, in data set [11], the Activity entry is given as “Toxic”. This compound displayed a solubility in data set [4] of 0.74 µg/mL.
As to `CCCCc1ccc(C(=O)NC(=S)Nc2ccc(NC(=O)CCCCN(C)C)cc2)cc1.Cl`, the Activity result in data set [12], in [11] and in [16] was “Toxic” throughout. The inhibition in data set [5] is 56.3%. Besides, the fold change (FC) was found to be 0.91 in data set [13], 0.93 in data set [14] and 0.28 in data set [15]. Further, the values for the IC50 in data set [6] and in [7] were 46.3 µM and 8.6 µM, respectively. Also, the inhibition result in data set [9] and in data set [10] was “inactive” in each case.
Take `CN(C)CCCCCC(=O)Nc1ccc(NC(=S)NC(=O)c2ccc(C(C)(C)C)cc2)cc1.Cl`: the inhibition result in [1], in [2] and in data set [3] was “Active” throughout. In data set [5], the inhibition was 96.2%. The compound further showed a solubility in data set [4] of more than 0.97 µg/mL. Further, the half-inhibitory concentration (IC50) in data set [7] came to 21.3 µM.
In the case of `CC(C)c1ccc(C(=O)NC(=S)Nc2ccc(NC(=O)CCCCN(C)C)cc2)cc1`, in data set [5], the inhibition worked out at 52.9%. For the same compound, the fold change (FC) in data set [13] is 8.7; in [14], 11.1; in [15] it was 12. The IC50 in [6] was 42.7 µM; in data set [7] it was 5.71 µM. Besides, the inhibition result in data set [9], in [10] and in data set [17] was “Active” in each case.

The record behind these values is ChEMBL document CHEMBL1944602, “Synthesis and biological characterisation of sirtuin inhibitors based on the tenovins” (Bioorg Med Chem, 2012).
